target: T1, OR2C1 (Homo sapiens) (UniProt O95371); conditions: stereoisomer not certain
T1 sequence (whole entry): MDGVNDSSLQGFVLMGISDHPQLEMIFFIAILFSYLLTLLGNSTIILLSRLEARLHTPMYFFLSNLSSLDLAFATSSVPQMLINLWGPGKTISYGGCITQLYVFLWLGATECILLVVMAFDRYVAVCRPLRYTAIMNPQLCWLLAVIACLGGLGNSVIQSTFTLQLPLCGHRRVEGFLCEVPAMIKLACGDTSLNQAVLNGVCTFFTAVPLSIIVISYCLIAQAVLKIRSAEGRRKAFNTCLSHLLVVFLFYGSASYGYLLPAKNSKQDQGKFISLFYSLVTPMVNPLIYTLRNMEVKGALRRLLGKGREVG
Outline: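 Each receptor–molecule pair is labelled responsive or non-responsive (inactive) according to whether the original authors judged the measured signal statistically different from baseline. The data were taken from the main text and supplementary material of published papers and checked for typos and inconsistencies. Assay methods differed by source, with transient luciferase assays in mammalian cell lines being common.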

Compound	odorant receptor agonist call;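 further: active if original authors judged signal statistically different from baseline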
C=C(C)C1CCC(C)C(=O)C1 (stereo not drawn)	inactive
CCCCCCO	inactive
CCCCCC(=O)CC	inactive
CCCCCCCC(=O)[O-].[H+]	inactive
CCCCOC(=O)C(C)OC(=O)CCC (stereo not drawn)	inactive
CCCCCCCCCO	inactive
CC(=O)OCC=C(C)C	inactive
C=CCOC(=O)CCCCCC	inactive
COc1cc(C(=O)O)ccc1O	inactive
CCC(=O)O	inactive
CCCCCCCCCC(=O)[O-].[H+]	inactive
c1ccccc1	inactive
CCCCCCCC(C)=O	inactive
CCCC(C)=O	inactive
CCCC(=O)C(C)=O	inactive
CCCCCCCCS	active
CCCCCOC(=O)CCCCC	inactive
CCOC(=O)C(C)C	inactive
CCCCCCCCO	inactive
CCCCC(C)=O	inactive
CCCCC(=O)O	inactive
CCCCCCOC(C)=O	inactive
O=C1Cc2ccccc2O1	inactive
CC12CCC(CC1=O)C2(C)C (stereo not drawn)	inactive
CCC(=O)C(=O)CC	inactive
CCCCCCCCCS	active
CCCCCCCCC(=O)O	inactive
CCCCCC1=C(C)CCC1=O	inactive
